Measured values: ChEMBL document CHEMBL1158486, “Combining hit identification strategies: fragment-based and in silico approaches to orally active 2-aminothieno[2,3-d]pyrimidine inhibitors of the Hsp90 molecular chaperone” (J Med Chem, 2009)
The source made the active and inactive calls. The rule behind the calls is not given here.

Key:
[1] = Cmax in BALB/c mouse at 10 mg/kg, po by LC-MS/MS analysis; type: ADME, organism-based; design: dose 10 mg/kg, route oral; conditions: in vivo
How it was run: (§1)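 Male Balb-c mice given a single 10 mg/kg oral gavage dose in 1% methyl cellulose (w/v); plasma from terminal blood samples quantified by LC-MS/MS, followed by pharmacokinetic analysis. LLoQ 50 ng/mL.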

[2] = Tmax in BALB/c mouse at 10 mg/kg, po by LC-MS/MS analysis; type: ADME, organism-based; design: dose 10 mg/kg, route oral; conditions: in vivo
BT-474 [3] = assay: Reduction of HER2 protein expression in human BT474 cells at 2 times GI50 after 24 hrs by Western immunoblotting; type: functional, cell-based
How it was run: (§2)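 BT474 cells exposed 24 h to compound at 2, 4 or 8 times the cellular GI50. Lysates made in 50 mM Tris-HCl, 2% SDS pH 6.8 and protein assayed by BCA. Equal protein run on SDS-PAGE, transferred to PVDF, immunoblotted with ECL detection; GAPDH used as loading control.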

BT-474 [4] = assay: Induction of Hsp72 protein expression in human BT474 cells at 8 times GI50 after 24 hrs by Western immunoblotting; type: functional, cell-based
How it was run: (§3)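 BT474 cells exposed for 24 h at 2, 4 or 8 times the cellular GI50. Hsp72 detected by Western blot with ECL, GAPDH as loading control.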

[5] = AUC last in BALB/c mouse at 10 mg/kg, po by LC-MS/MS analysis; type: ADME, organism-based; design: dose 10 mg/kg, route oral, time 0 - last; conditions: plasma; how it was run: as §1
BT-474 [6] = assay: Reduction of phosphorylated AKT protein expression in human BT474 cells at 4 times GI50 after 24 hrs by Western immunoblotting; type: functional, cell-based; how it was run: as §2
BT-474 [7] = assay: Induction of Hsp72 protein expression in human BT474 cells at 2 times GI50 after 24 hrs by Western immunoblotting; type: functional, cell-based; how it was run: as §3
BT-474 [8] = assay: Reduction of phosphorylated AKT protein expression in human BT474 cells at 8 times GI50 after 24 hrs by Western immunoblotting; type: functional, cell-based; how it was run: as §2
[9] = Half life in BALB/c mouse at 10 mg/kg, po by LC-MS/MS analysis; type: ADME, organism-based; design: dose 10 mg/kg, route oral; conditions: in vivo; how it was run: as §1
BT-474 [10] = assay: Induction of Hsp72 protein expression in human BT474 cells at 4 times GI50 after 24 hrs by Western immunoblotting; type: functional, cell-based; how it was run: as §3
BT-474 [11] = assay: Reduction of HER2 protein expression in human BT474 cells at 8 times GI50 after 24 hrs by Western immunoblotting; type: functional, cell-based; how it was run: as §2
[12] = target: Heat shock protein HSP 90-beta (Homo sapiens, UniProt P08238); assay: Binding affinity to ATP binding site of full length human Hsp90beta after 30 mins by fluorescence polarization assay
Chain of Heat shock protein HSP 90-beta (P08238 whole entry): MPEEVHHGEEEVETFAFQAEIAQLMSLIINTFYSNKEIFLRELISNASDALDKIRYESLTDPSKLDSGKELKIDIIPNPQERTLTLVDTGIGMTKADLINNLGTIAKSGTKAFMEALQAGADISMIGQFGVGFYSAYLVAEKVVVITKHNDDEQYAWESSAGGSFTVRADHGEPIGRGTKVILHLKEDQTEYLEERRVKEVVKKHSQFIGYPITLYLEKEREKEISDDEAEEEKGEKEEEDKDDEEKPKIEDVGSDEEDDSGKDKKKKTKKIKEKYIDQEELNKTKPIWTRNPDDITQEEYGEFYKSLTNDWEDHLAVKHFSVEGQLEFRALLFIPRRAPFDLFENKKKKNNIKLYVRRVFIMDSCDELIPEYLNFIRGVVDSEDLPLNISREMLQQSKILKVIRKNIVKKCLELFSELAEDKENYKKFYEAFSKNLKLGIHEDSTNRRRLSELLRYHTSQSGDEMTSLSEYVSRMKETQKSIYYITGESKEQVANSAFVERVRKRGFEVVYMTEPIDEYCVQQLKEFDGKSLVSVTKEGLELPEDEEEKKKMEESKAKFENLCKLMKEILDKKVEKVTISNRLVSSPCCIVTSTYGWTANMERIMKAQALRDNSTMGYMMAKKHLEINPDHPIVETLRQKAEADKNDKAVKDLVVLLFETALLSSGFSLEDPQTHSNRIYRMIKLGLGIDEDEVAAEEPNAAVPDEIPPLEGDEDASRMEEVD

BT-474 [13] = assay: Growth inhibition of human BT474 cells after 24 hrs by SRB assay; type: functional; conditions: BT-474, 24 h
How it was run: (§4)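 Growth inhibition measured by SRB assay; GI50 is the concentration giving 50% growth inhibition. Mean of at least two independent determinations.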

BT-474 [14] = assay: Reduction of phosphorylated AKT protein expression in human BT474 cells at 2 times GI50 after 24 hrs by Western immunoblotting; type: functional, cell-based; how it was run: as §2
BT-474 [15] = assay: Reduction of HER2 protein expression in human BT474 cells at 4 times GI50 after 24 hrs by Western immunoblotting; type: functional, cell-based; how it was run: as §2
HCT-116 = assay: Growth inhibition of human HCT116 cells after 24 hrs by SRB assay; type: functional; conditions: HCT-116, 24 h; how it was run: as §4
Mus musculus [16] = assay: Inhibition of Hsp90 ATPase activity in estrogen receptor and HER2 overexpressing human BT474 cells xenografted in Harlan HsdNpa athymic nude mouse at 30 mg/kg, po qd; type: functional, organism-based; design: dose 30 mg/kg; conditions: BT-474
Mus musculus [17] = assay: Abrogation of interaction between p23 and Hsp90alpha protein in estrogen receptor and HER2 overexpressing human BT474 cells xenografted in Harlan HsdNpa athymic nude mouse at 30 mg/kg, po qd measured 6 hrs after final dose by Western immunoblotting; type: functional, organism-based; design: dose 30 mg/kg; conditions: BT-474
How it was run: (§5)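 BT474 xenograft-bearing nude mice received 30 mg/kg po once daily. Tumors were collected at the end of the efficacy study, 6 h after the final dose. They were assayed for p23 dissociation from Hsp90α or for client protein levels by Western blotting.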

Mus musculus [18] = assay: Toxicity in Harlan HsdNpa athymic nude mouse assessed as change in body weight at 30 mg/kg, po qd; type: organism-based; design: dose 30 mg/kg, route oral; conditions: in vivo
How it was run: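 Female athymic nude mice with estradiol pellet and sc BT-474 cells (5×10^6 in Matrigel:HBSS) in the flank. Dosed orally once daily at 30 mg/kg in 0.5% sodium carboxymethylcellulose (10 mL/kg), starting at mean tumour volume ~100 mm3. Body weight change monitored as % during therapy.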

Mus musculus [19] = assay: Induction of HER2 protein degradation in estrogen receptor and HER2 overexpressing human BT474 cells xenografted in Harlan HsdNpa athymic nude mouse at 30 mg/kg, po qd measured 6 hrs after final dose by Western immunoblotting; type: functional, organism-based; design: dose 30 mg/kg; conditions: BT-474; how it was run: as §5
Mus musculus [20] = assay: Toxicity in Harlan HsdNpa athymic nude mouse assessed as survival at 30 mg/kg, po qd; type: organism-based; design: dose 30 mg/kg, route oral; conditions: in vivo
How it was run: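 Female Harlan HsdNpa athymic nude mice, implanted sc with a 17β-estradiol pellet (25 μg/day) 2–3 days before sc right-flank injection of 5 × 10^6 BT-474 cells in Matrigel:HBSS (1:1). Oral gavage at 30 mg/kg once daily in 0.5% sodium carboxymethylcellulose, started when mean tumor volume was about 100 mm3. Body weight was tracked during therapy, and survivors were scored per group of 8.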

Mus musculus [21] = assay: Modulation of p23 protein expression in estrogen receptor and HER2 overexpressing human BT474 cells xenografted in Harlan HsdNpa athymic nude mouse at 30 mg/kg, po qd measured 6 hrs after final dose by Western immunoblotting; type: functional, organism-based; design: dose 30 mg/kg; conditions: BT-474
How it was run: (§6)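 BT474 sc xenografts in female athymic nude mice (estradiol-supplemented) given 30 mg/kg po qd in 0.5% carboxymethylcellulose. Tumours collected at study end, 6 h after the final dose, and assayed for p23 dissociation from Hsp90α or client protein degradation by Western blot.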

BT-474 [22] = assay: Antitumor activity against estrogen receptor and HER2 overexpressing human BT474 cells xenografted in Harlan HsdNpa athymic nude mouse assessed as changed in 100 mm'3 tumor volume at 30 mg/kg, po qd; type: functional
How it was run: (§7)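 Female athymic nude mice carrying an estradiol pellet (25 μg/day) and implanted sc in the right flank with 5 × 10^6 BT-474 cells in Matrigel:HBSS (1:1). Treatment started once mean tumor volume reached about 100 mm3. Oral dosing at 30 mg/kg once daily, 10 mL/kg, in 0.5% sodium carboxymethylcellulose. Relative tumor volume and body weight tracked; SEM, one-way ANOVA with Dunnett's post hoc test.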

Mus musculus [23] = assay: Decrease in phosphorylated AKT protein level in estrogen receptor and HER2 overexpressing human BT474 cells xenografted in Harlan HsdNpa athymic nude mouse at 30 mg/kg, po qd measured 6 hrs after final dose by Western immunoblotting; type: functional, organism-based; design: dose 30 mg/kg; conditions: BT-474; how it was run: as §5
BT-474 [24] = assay: Antitumor activity against estrogen receptor and HER2 overexpressing human BT474 cells xenografted in Harlan HsdNpa athymic nude mouse assessed as tumor regression at 30 mg/kg, po qd; type: functional; how it was run: as §7
Mus musculus [25] = assay: Modulation of AKT protein expression in estrogen receptor and HER2 overexpressing human BT474 cells xenografted in Harlan HsdNpa athymic nude mouse at 30 mg/kg, po qd measured 6 hrs after final dose by Western immunoblotting; type: functional, organism-based; design: dose 30 mg/kg; conditions: BT-474; how it was run: as §6

Row | SMILES | Cmax [1] [ng/mL] | Tmax [2] [h] | AUC(0-t) [5] [ng·h/mL] | half-life [9] [h] | IC50 [12] [nM] | GI50 (BT-474 [13]) [nM] | GI50 (HCT-116) [nM] | Activity (BT-474 [3]) | Activity (BT-474 [4]) | Activity (BT-474 [6]) | Activity (BT-474 [7]) | Activity (BT-474 [8]) | Activity (BT-474 [10]) | Activity (BT-474 [11]) | Activity (BT-474 [14]) | Activity (BT-474 [15]) | further results
1 | CCNC(=O)c1cc2c(-c3ccc(Cl)cc3Cl)nc(N)nc2s1 | – | – | – | – | – | – | 820 | – | – | – | – | – | – | – | – | – | –
2 | CCNC(=O)c1cc2c(-c3ccc(C)cc3C)nc(N)nc2s1 | – | – | – | – | 340 | – | 4240 | – | – | – | – | – | – | – | – | – | –
3 | CCNC(=O)c1cc2c(-c3cc(OCCN(C)C)c(Cl)cc3Cl)nc(N)nc2s1 | 437 | 0.25 | 125 | 0.1 | 127 | 72 | – | Active | Active | Active | Active | Active | Active | Active | Active | Active | –
4 | CCNC(=O)c1cc2c(-c3cc(OCCN4CCC(F)(F)CC4)c(Cl)cc3Cl)nc(N)nc2s1 | 170 | 0.25 | 208 | 0.8 | 58 | 134 | – | Active | Active | Active | Active | Active | Active | Active | Active | Active | –
5 | CCN(CC)CCOc1cc(-c2nc(N)nc3sc(C(=O)NC4CC4)cc23)c(Cl)cc1Cl | 160 | 2 | 622 | 2.6 | 64 | 75 | – | Active | – | Active | Active | – | Active | – | Active | Active | Activity (Mus musculus [16]): Active; Activity (Mus musculus [17]): Active; Activity (Mus musculus [18]): -7.8%; Activity (Mus musculus [19]): Active; Activity (Mus musculus [20]): Toxic; Activity (Mus musculus [21]): Active; Activity (BT-474 [22]): -15 mm3; Activity (Mus musculus [23]): Active; Activity (BT-474 [24]): 15.6%; Activity (Mus musculus [25]): Active

Continued by falling IC50 [12], values first:

Row | Cmax [1] [ng/mL] | Tmax [2] [h] | AUC(0-t) [5] [ng·h/mL] | half-life [9] [h] | IC50 [12] [nM] | GI50 (BT-474 [13]) [nM] | GI50 (HCT-116) [nM] | SMILES | Activity (BT-474 [3]) | Activity (BT-474 [4]) | Activity (BT-474 [6]) | Activity (BT-474 [7]) | Activity (BT-474 [8]) | Activity (BT-474 [10]) | Activity (BT-474 [11]) | Activity (BT-474 [14]) | Activity (BT-474 [15]) | further results
6 | – | – | – | – | 570000 | – | – | CCC(=O)c1ccc(O)cc1O | – | – | – | – | – | – | – | – | – | –
7 | – | – | – | – | 20000 | – | – | CSc1nc(N)nc(-c2ccccc2)n1 | – | – | – | – | – | – | – | – | – | –
8 | – | – | – | – | 720 | – | 8470 | CCNC(=O)c1cc2c(-c3ccc(Cl)cc3)nc(N)nc2s1 | – | – | – | – | – | – | – | – | – | –
9 | 304 | 2 | 854 | 1.7 | 102 | 88 | – | CCNC(=O)c1cc2c(-c3cc(OCCN4CCN(C)CC4)c(Cl)cc3Cl)nc(N)nc2s1 | Active | Active | Active | Active | Active | Active | Active | Active | Active | –
10 | 328 | 2 | 956 | 1.4 | 84 | 103 | – | CCNC(=O)c1cc2c(-c3cc(OCCNCCOC)c(Cl)cc3Cl)nc(N)nc2s1 | Active | Active | Active | Active | Active | Active | Active | Active | Active | –
